For this test, the target named is Epstein-Barr virus nuclear antigen 1 (EBNA-1) DNA-binding domain. As to the kind of experiment: blockers of EBV EBNA-1 DNA binding, IC50 – biochemical, fluorescence polarization, dose response, powder samples, late-stage follow-up (AID 489000). Conditions: Recombinant EBNA-1 DBD, Cy5-DNA fluorescence polarization. Put shortly: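 Assay system: E. coli-expressed EBNA-1 DBD protein; dosing: 10-point threefold dilution series from 148 µM nominal, 1.5% DMSO; incubation: 30 min pre-mix, 1 h with compound, RT; technique: fluorescence polarization, 620 nm excitation, 688 nm emission; benchmarks: Protein-free versus protein-only wells; replication: triplicate per compound concentration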
(In general: Fluorescence polarisation rises when a labelled molecule tumbles more slowly, as on binding a larger partner.)

The source made the active and inactive calls.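 Rule for the calls: active = IC50 for blocking EBNA-1 binding to its DNA probe at or below 10 µM; inactive = the rest.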

By IC50 is commonly meant the midpoint of a concentration-inhibition curve. Take `Cc1cc(C(=O)CSc2nnnn2C)c(C)n1CC1CCCO1` (centres undefined): the IC50 is > 148 µM (inactive). Consider `Cc1ccc(C(=O)Nc2nc3ccc(Br)cc3s2)cc1C`, for which the IC50 was > 148 µM (inactive).

For `COc1cccc(C(=O)Nc2nc3ccc(S(C)(=O)=O)cc3s2)c1`, the IC50 entry was “inactive”. As to `CS(=O)(=O)c1ccc2nc(NC(=O)c3ccccc3Cl)sc2c1`, the IC50 is > 148 µM (inactive).

Take `Cc1cc(C(=O)CSc2nnnn2-c2cccc(F)c2)c(C)n1CC1CCCO1` (centres undefined): the IC50 was > 148 µM (inactive). For `Cc1cc(C(=O)CSc2nnnn2-c2ccccc2)c(C)n1C`, the IC50 entry is “inactive”. With `Cc1ccc(C(=O)Nc2nc3cc(Br)ccc3s2)cc1C`, the IC50 was > 148 µM (inactive). With `Cc1ccccc1C(=O)Nc1nc2ccc(S(C)(=O)=O)cc2s1`, the IC50 was > 148 µM (inactive). For the compound `COc1ccccc1C(=O)Nc1nc2ccc(S(C)(=O)=O)cc2s1`, the IC50 is > 148 µM (inactive).

With `Cc1cccc(C(=O)Nc2nc3ccc(S(C)(=O)=O)cc3s2)c1`, the IC50 entry was “inactive”. In the case of `COCCn1c(C)cc(C(=O)CSc2nnnn2-c2ccccc2)c1C`, the IC50 is > 148 µM (inactive). As to `COc1ccc2nc(NC(=O)c3ccc(C)c(C)c3)sc2c1`, the IC50 was > 148 µM (inactive). For `CCn1c(C)cc(C(=O)CSc2nnnn2-c2ccccc2)c1C` the value was > 148 µM (inactive); for `Cc1ccc(C(=O)Nc2nc3ccc(S(C)(=O)=O)cc3s2)cc1`, > 148 µM (inactive). For `Cc1cccc(-n2nnnc2SCC(=O)c2cc(C)n(CC3CCCO3)c2C)c1` (centres undefined), the IC50 was > 148 µM (inactive). Take `CS(=O)(=O)c1ccc2nc(NC(=O)c3ccc(Cl)cc3)sc2c1`: the IC50 entry is “inactive”.

`CS(=O)(=O)c1ccc2nc(NC(=O)c3ccccc3F)sc2c1`: the IC50 is > 148 µM (inactive). With `Cc1cc(C(=O)CSc2nnnn2-c2ccc(Cl)cc2)c(C)n1CC1CCCO1` (centres undefined), the IC50 is > 148 µM (inactive). Turning to `COc1cccc2sc(NC(=O)c3ccc(C)c(C)c3)nc12`, the IC50 was > 148 µM (inactive). For `Cc1ccc(C(=O)Nc2nc3cc(F)ccc3s2)cc1C` the value was > 148 µM (inactive).

Turning to `COc1ccc2sc(NC(=O)c3ccc(C)c(C)c3)nc2c1`, the IC50 is > 148 µM (inactive). Take `CS(=O)(=O)c1ccc2nc(NC(=O)c3cccc(F)c3)sc2c1`: the IC50 is > 148 µM (inactive). For the compound `COc1ccc(-n2nnnc2SCC(=O)c2cc(C)n(CC3CCCO3)c2C)cc1` (centres undefined), the IC50 was > 16.4 µM (inactive). Consider `CS(=O)(=O)c1ccc2nc(NC(=O)c3cccc(Cl)c3)sc2c1`, for which the IC50 was > 148 µM (inactive). Consider `O=C(CSc1nnnn1-c1ccccc1)c1ccn(CC2CCCO2)c1` (centres undefined), for which the IC50 was > 148 µM (inactive).

As to `Cc1ccccc1-n1nnnc1SCC(=O)c1cc(C)n(CC2CCCO2)c1C` (centres undefined), the IC50 was > 148 µM (inactive). For the compound `COc1ccc(C(=O)Nc2nc3ccc(S(C)(=O)=O)cc3s2)cc1`, the IC50 result was “inactive”.

For `Cc1cc(C(=O)CSc2nnnn2-c2ccccc2)c(C)n1Cc1cccs1`, the IC50 was > 148 µM (inactive). Take `Cc1cc(C(=O)CSc2nnnn2C2CC2)c(C)n1CC1CCCO1` (centres undefined): the IC50 entry was “inactive”.

For the origin of these results see PubChem BioAssay AID489000 (The Scripps Research Institute Molecular Screening Center, 2010).
